Source: publication PMC7007868 (Molecular cancer therapeutics, 2019)
Like-named read-outs stand apart in the source and are kept apart here.

Tests used:
[1] = test system: refractory pediatric sarcomas; conditions: prolonged infusion; cited from earlier work
[2] = test system: MPNST xenograft; conditions: single agent, twice-daily dosed; cited from earlier work
[3] = test system: FGAR amidotransferase; conditions: cited from earlier work
[4] = doses over 0.6 mg/kg daily, by treatment days 6–7; cited from earlier work
[5] = Parallel artificial membrane permeation assay; format: in vitro ADME; conditions: PAMPA
[6] = test system: immortalized Schwann cells (ipn02.32λ); assay: Alamar blue viability dose response; format: cell-based, human; conditions: 72 hours drug treatment
Method in brief: (§1)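 Human MPNST cells and immortalized Schwann cells were grown at 37°C in humidified 5% CO2 and exposed to test compound for 72 h. Viability was read by alamar blue fluorescence at 590 nm and expressed as percent viable relative to untreated controls. Data are given ± S.D.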

[7] = test system: human MPNST cells (sNF96.2); assay: Alamar blue viability dose response; format: cell-based; conditions: SNF96.2, 72 h, read-out: IC50 growth inhibition
Method in brief: as §1

[8] = test system: MPNST cells sNF02.2; assay: Alamar blue viability dose response; format: cell-based, human; conditions: read-out: IC50 growth inhibition
[9] = test system: murine flank MPNST; assay: Efficacy in murine flank MPNST model; format: in vivo, mouse; conditions: 1.2 mg/kg p.o. × 5 days, 0.5 mg/kg × 9 days; vehicle 1695 mm^3; p≤0.05
[10] = test system: glutamine utilization; assay: Quantitative glutamine analysis in tumor and plasma; format: in vivo, mouse
[11] = test system: human MPNST cells (sNF96.2) in human plasma; assay: Tumor cell-to-plasma partitioning; format: in vitro ADME
Method in brief: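 sNF96.2 cells were washed twice in PBS and resuspended in human plasma at 7.5 million cells/mL. Test compound was spiked at 20 µM and incubated 1 h at 37°C, then spun at 1000 × g for 5 min at 4°C. Plasma and PBS-washed cell pellets were stored at -80°C, and intact prodrug and released glutamine antagonist were measured by LC-MS/MS as percent of total. Mean ± S.E.M.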

[12] = swine, cited from earlier work
[13] = Modified Irwin assay; format: in vivo, mouse; conditions: days 0, 8, 15; for modified Irwin battery, autonomic and somatomotor function: B6 flank MPNST mice, oxotremorine 0.5 mg/kg s.c. once
Method in brief: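 B6 flank MPNST mice on the 14-day efficacy dosing regimen or vehicle were scored blind on a modified Irwin autonomic/somatomotor battery on days 0, 8 and 15, including hang time (s) from an inverted wire. A separate cohort (n=5) received oxotremorine 0.5 mg/kg s.c. 30 min before testing as assay control. Scores were averaged and normalized to day-0 vehicle; grip times were compared by multiple t-tests.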

[14] = swine and human plasma, at 1 hour; cited from earlier work
[15] = test system: glutamine incorporation in murine flank MPNST; assay: In vivo stable isotope flux analysis; design: species or system mouse; conditions: 1.2 mg/kg/dose p.o. for five days; m+1, m+2 (IMP, AMP), m+3 (GMP)
Method in brief: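 B6 flank MPNST mice received vehicle or test compound at 1.2 mg/kg/dose p.o. for five days. On harvest day they were dosed orally, then 30 min later given three 0.2 ml tail-vein injections of 200 mM ¹⁵N₂-glutamine, 15 min apart. Tumors were flash frozen, extracted in cold 80% methanol, dried and redissolved in 50% acetonitrile. Analysis was by C18 ion-pair (tributylamine) LC-Q-TOF MS with natural-abundance correction.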

[16] = Dose tolerance in non-tumored NPcis mice; format: in vivo, mouse; conditions: 1.2 mg/kg p.o. × 5 days then 0.5 mg/kg p.o. daily, over thirty days
[17] = Plasma stability of JHU395, 60 min at 37°C; format: in vitro ADME; conditions: one hour incubation, plasma of multiple species including humans
[18] = test system: de novo purine biosynthesis (FGAR); assay: Quantitative FGAR analysis in tumors; format: in vivo, mouse; conditions: JHU395 1.2 mg/kg p.o.
Method in brief: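 B6 flank MPNST mice (n=8/group) were given vehicle or 1.2 mg/kg/dose p.o. for five days. Tumors were snap frozen, homogenized in methanol with 10 µM deuterated N-acetylaspartic acid internal standard (5 µL/mg) and centrifuged at 16,000 × g for 5 min. Supernatants were run by UHPLC–orbitrap full-MS negative mode against an FGAR standard curve in untreated tumor ([…]). Group means were compared by t-test.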

[19] = GI, hepatic and brain toxicity assessment during 14 days oral dosing; format: in vivo, mouse
Method in brief: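 Flank MPNST mice were dosed orally for 14 days on the efficacy regimen against vehicle (n=9) and weighed thrice weekly as percent change from start. In a subset (n=3–4/condition), jejunum was fixed overnight in 10% neutral buffered formalin, paraffin-embedded, sectioned at ~5 µm and H&E-stained. A veterinary pathologist examined the sections for apoptotic figures and crypt architecture.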

[20] = JHU395 pharmacokinetic analysis; format: in vivo, mouse
[21] = test system: human MPNST cells (sNF96.2); assay: Glutamine titration, alamar blue growth; format: cell-based; conditions: SNF96.2, 72 h, read-out: EC50 of glutamine to rescue growth
Method in brief: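 sNF96.2 cells were plated at 1500–2000 cells/well in standard medium. The next day the medium was replaced with glutamine-free medium made with dialyzed FBS, and fixed glutamine concentrations were added across the plate. After 72 h, growth was read by alamar blue fluorescence at 590 nm as percent growth (± S.D.).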

[22] = test system: immortalized Schwann cells (ipn02.32λ); assay: Glutamine titration, alamar blue growth; format: cell-based; conditions: Homo sapiens, 72 h, read-out: EC50 of glutamine to rescue growth
[23] = 20 μM JHU395, one hour, sNF96.2 cells in human plasma
[24] = B6 mice, thirty minutes after JHU395 1.2 mg/kg oral
[25] = flank tumored mice, JHU395 1.2 mg/kg oral

For `Sc1ncnc2nc[nH]c12` [6-MP, 6-mercaptopurine], the disease stabilization [1] is given as “approximately 25%”.
For `O=C(Cc1cccc(OC(F)(F)F)c1)Nc1ccc(CCCCc2nnc(NC(=O)Cc3ccccn3)s2)nn1` [CB-839], the MPNST xenograft growth [2] is listed as “partially decreased”.
For `[N-]=[N+]=CC(=O)CC[C@H](N)C(=O)O` [DON, 6-diazo-5-oxo-L-norleucine, reference compound], the “concentration inhibiting the enzyme that converts FGAR to FGAM” value [3] is given as “low micromolar levels”, the weight loss [4] is given as about 20% and the Papp at 5 h, 20 μM ([5]; pH 7) is given as 0.0095 ×10⁻⁶ cm/s. For the same molecule, the “effect on growth of immortalized Schwann cells” value [6] was “minimally affected”, the IC50 [7] was 9.8 µM and the IC50 ([8]; Homo sapiens, 72 h) was 2.4 µM.
For `CC(C)OC(=O)[C@H](CCC(=O)C=[N+]=[N-])NC(=O)OC(OC(=O)C(C)(C)C)c1ccccc1` (some centres unmarked) [JHU395], the “tumor volume at end of treatment” value [9] was 1045 mm^3, the plasma glutamine ([10]; flank MPNST mice, vehicle 475 nmol/ml, p≤0.0001) was 729 nmol/mL and the tumor glutamine ([10]; flank MPNST mice, vehicle 1293 nmol/g, p≤0.001) was 2096 nmol/g. For the same molecule, the “increase in plasma glutamine” value ([10]; non-tumored mice, versus vehicle) was 25%, the plasma glutamine ([10]; non-tumored mice, vehicle 830 nmol/ml, p≤0.01) was 1036 nmol/mL and the “share of total DON measured in cells” value [11, 23] was 92%. The “share of total DON measured in plasma” value [11, 23] was 8%, the “intact JHU395 in MPNST cells” value ([11]; after one hour) was “minimal” and the “intact JHU395 in plasma” value ([11]; after one hour) was “detected”. The DON brain-to-plasma ratio ([12]; DON or JHU395-derived DON) was 1.38, the “DON exposure in plasma AUC0→t” value ([12]; equimolar dose of DON or JHU395) was 5.7 µM·h and the “enhancement of DON brain-to-plasma ratio (JHU395 vs DON)” value [12] was 9.3. For the same molecule, the “apparent permeability Papp” value ([5]; 20 μM, pH 7.0, 5 h, room temperature) was 5.707 ×10⁻⁶ cm/s, the “modified Irwin battery, autonomic and somatomotor function” value [13] was “performed similarly” and the “grip time from an inverted wire” value [13] was “unaffected”. For the same molecule, the “prodrug remaining intact in plasma” value [14] was 83–88%, the “effect on growth of immortalized Schwann cells” value [6] was “minimally affected” and the “^15N2-glutamine isotopologue enrichment in IMP, AMP, GMP versus vehicle” value [15] was “significantly lower enrichment”. The “tolerability of dosing regimen” value [16] was “well-tolerated”, the “JHU395 remaining intact in plasma” value [17] was “Over 80%” and the “fold increase of tumor FGAR versus vehicle” value [18] was 75 fold. For the same molecule, the “tumor FGAR” value ([18]; vehicle 3.4 nmol/g, p≤0.01) was 254.4 nmol/g, the “change from starting weight” value ([19]; flank MPNST mice, 14 days oral dosing) was at most 10% and the “jejunal histology versus vehicle” value ([19]; subset of animals, after 14 days oral dosing) was “No differences”. For the same molecule, the brain histology postmortem ([19]; subset of brains, after 14 days oral dosing) was “no gross changes nor cortical vacuolization”, the IC50 ([8]; sNF02.2, 72 hours drug treatment) was 1.5 µM and the DON in jejunum [20, 24] was 0.18 nmol/g. For the same molecule, the DON in plasma [20, 24] was 0.91 nmol/mL, the “small intestine-to-plasma DON ratio” value [20, 24] was 0.20 and the “DON plasma AUC” value [20, 25] was 0.977 µM·h. The “DON tumor AUC” value [20, 25] was 2.496 nmol·h/g, the “DON tumor Cmax” value [20, 25] was 1.8 nmol/g and the “accumulation of DON in GI tissue versus plasma” value ([20]; mice, full time-dependent pharmacokinetic analysis) was “no accumulation”.
Work on `NC(=O)CC[C@H](N)C(=O)O` [glutamine] yielded an EC50 [21] of 209 µM and an EC50 [22] of 64.5 µM.
For `O=C1CCCN1CC#CCN1CCCC1` [oxotremorine, reference compound], the “modified Irwin battery, autonomic and somatomotor function” value [13] was “induced significant adverse effects”.
